Published values pooled from the literature.
Protocols differ between the studies behind these lines.
Target: Muscle, skeletal receptor tyrosine-protein kinase (MUSK, Homo sapiens, UniProt O15146)
Sequence (O15146 1-869, as in one of the studies): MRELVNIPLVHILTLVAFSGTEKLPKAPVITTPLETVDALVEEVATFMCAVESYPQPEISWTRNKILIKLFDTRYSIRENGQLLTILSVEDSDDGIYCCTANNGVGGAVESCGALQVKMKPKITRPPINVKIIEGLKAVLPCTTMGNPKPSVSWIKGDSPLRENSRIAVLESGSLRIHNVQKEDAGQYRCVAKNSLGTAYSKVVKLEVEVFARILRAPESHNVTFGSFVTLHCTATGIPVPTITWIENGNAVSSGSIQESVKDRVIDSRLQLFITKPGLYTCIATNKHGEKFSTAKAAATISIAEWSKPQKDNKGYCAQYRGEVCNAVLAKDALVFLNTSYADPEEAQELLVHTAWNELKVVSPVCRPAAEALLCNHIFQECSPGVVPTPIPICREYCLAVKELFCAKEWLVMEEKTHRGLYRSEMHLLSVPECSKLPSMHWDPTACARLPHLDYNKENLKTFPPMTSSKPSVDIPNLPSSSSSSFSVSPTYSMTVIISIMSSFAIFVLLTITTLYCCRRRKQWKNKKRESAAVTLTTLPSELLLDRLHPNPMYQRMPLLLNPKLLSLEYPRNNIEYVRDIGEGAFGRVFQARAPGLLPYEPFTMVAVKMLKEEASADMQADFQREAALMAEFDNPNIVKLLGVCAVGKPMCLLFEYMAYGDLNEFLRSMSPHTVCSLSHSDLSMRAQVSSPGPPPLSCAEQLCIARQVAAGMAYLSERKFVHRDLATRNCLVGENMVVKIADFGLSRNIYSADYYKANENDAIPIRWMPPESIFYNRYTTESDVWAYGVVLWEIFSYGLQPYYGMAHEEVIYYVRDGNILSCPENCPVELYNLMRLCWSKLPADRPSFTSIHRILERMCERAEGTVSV

Structure (SMILES)	test	setting	measurement	value
O=C1NC(=O)c2cc(Nc3ccc(F)cc3)c(Nc3ccc(F)cc3)cc21	cell-free assay	0.5 µM	remaining signal	90.2%
CC(=O)N1CCC(c2ccc(C(=O)NC(=N)N)cc2C(F)(F)F)CC1	cell-free assay, competition with immobilised ligand	1 µM	remaining binding	100%
CC(C)(O)[C@H]1CC[C@H](Nc2ccc3ncc(-c4cccc(C(F)(F)F)c4)n3n2)CC1	enzyme activity, inhibitor	1 µM	remaining activity	23.7%
C[C@@H]1CN(c2cc(-c3nn(C)c4ccc(OC5(C)CC5)cc34)ncn2)C[C@H](C)O1	cell-free assay, competition with immobilised ligand	1 µM	remaining binding	92%
Cc1ccc(C(=O)Nc2ccc(CN3CCN(C)CC3)c(C(F)(F)F)c2)cc1C#Cc1cnc2cccnn12	enzyme activity, inhibitor	23.5 nM	remaining activity	8%
Cc1ccc(NC(=O)c2ccc(C)c(C(F)(F)F)c2)cc1C#Cc1nn(C2CCC(O)CC2)c2ncnc(N)c12 (stereo not drawn)	cell-free assay	10 µM	remaining signal	70%
O=C(Nc1cccnn1)N1CC(C/C=C/c2cncc(Oc3ccc(C(F)(F)F)cn3)n2)C1	cell-free assay, competition with immobilised ligand	1 µM	remaining binding	97%
COc1cc2ncnc(Nc3ccc(Oc4ccccc4)cc3C)c2cc1OC	enzyme activity, inhibitor	1 µM	inhibition	4%
O=C(O)[C@@H]1[C@@H](Cn2nnc3ccccc3c2=O)CC[C@H]1C(=O)c1ccc(OCCC2CCOCC2)cc1	cell-free assay, competition with immobilised ligand	1 µM	remaining binding	100%
CCN(CC)CCNC(=O)c1c(C)[nH]c(/C=C2\C(=O)Nc3ccc(F)cc32)c1C	enzyme activity, inhibitor	0.3 µM	inhibition	98%
O=C(Nc1cnn(-c2csc(C(=O)NC3COC3)c2)c1)Nc1c(F)cccc1Cl	enzyme activity, inhibitor	5 µM	remaining activity	86.8%
CCCS(=O)(=O)Nc1ccc(F)c(C(=O)c2c[nH]c3ncc(-c4ccc(Cl)cc4)cc23)c1F	enzyme activity, inhibitor	1 µM	inhibition	< 10%
Nc1ncnc2occ(-c3ccc(NC(=O)Nc4cc(C(F)(F)F)ccc4F)cc3)c12	cell-free assay, inhibitor	20 µM	remaining signal	0%
CCCOc1ccc(OC)c(F)c1C(=O)c1ccc(C(=O)N[C@@H]2CNC[C@H]2NC(=O)c2ccc3[nH]ncc3c2)cc1	enzyme activity, inhibitor	0.75 µM	remaining activity	13%
CNCc1ccccc1-c1csc([C@H](C)Nc2nc(C)nc3cc(OC)c(OC)cc23)c1	cell-free assay, competition with immobilised ligand	1 µM	remaining binding	90%
Cc1sc(C(=O)NC2COC2)cc1-n1cc(NC(=O)Nc2c(F)cccc2Cl)cn1	enzyme activity, inhibitor	10 µM	remaining activity	103%
Cc1ccc(Nc2nccc(N(C)c3ccc4c(C)n(C)nc4c3)n2)cc1S(N)(=O)=O	enzyme activity, inhibitor	10 µM	inhibition	97%
CC(=O)Nc1c(C(C)=O)c(=O)n(C)c2nc(-c3ccc(Cl)cc3Cl)c(-c3ccc(Cl)cc3)cc12	cell-free assay, competition with immobilised ligand	1 µM	remaining binding	100%
CNC(=O)c1cc2c(Oc3ccc(NC(=O)C4(C(=O)Nc5ccc(F)cc5)CC4)cc3)ccnc2cc1OC	enzyme activity, inhibitor, radiometric	1 µM	inhibition	70%
CS(=O)(=O)NCC[C@H](NC(=O)c1cncc2c1cnn2-c1ccc(F)cc1)c1ccnc(S(C)(=O)=O)c1	cell-free assay, competition with immobilised ligand	1 µM	remaining binding	100%
CC(C)(C)c1nc(-c2cccc(NS(=O)(=O)c3c(F)cccc3F)c2F)c(-c2ccnc(N)n2)s1	enzyme activity, inhibitor, radiometric	1 µM	remaining activity	113%
O=C(NCCCC1CCCCC1)c1ccc(CNC(=O)c2cnn(-c3ccccc3)c2C(F)(F)F)cc1	cell-free assay, competition with immobilised ligand	0.1 µM	remaining binding	100%
CNC(=O)c1cc(Oc2ccc(NC(=O)Nc3ccc(Cl)c(C(F)(F)F)c3)cc2)ccn1	enzyme activity, inhibitor	10 µM	inhibition	100%
N#CCCc1ccc2c(c1)-c1[nH]c3ccc([N+](=O)[O-])cc3c1CC(=O)N2	cell-free assay	0.5 µM	remaining signal	63%
